Data taken from article PMC6945494 (Biomaterials, 2019).
Values after ≈ are worked out from the molar mass of the structure shown. Where two headings read alike, the source gives them in different places. Blank lines part the entries; values can stand above or below the compound they belong to.

Key:
[1] = tested on: HIV-1NL4–3-eGFP; test: microbe, parasite or virus in culture; type: cell-based; conditions: Human immunodeficiency virus 1, T-cell, 240 h, read-out: EC50 (RT activity)
[2] = Solubility in water and 1-octanol; type: physicochemical
Procedure, shortened: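 Excess test compound or parent nucleoside was added to water or 1-octanol to give saturated solutions. These were mixed 24 h at room temperature, then centrifuged at 14,000 × g for 10 min to remove undissolved drug. Supernatant concentration was quantified by UPLC-TUV.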

[3] = tested on: HIV-1ADA; test: EC50 by HIV-1 RT activity in MDM; type: cell-based; conditions: read-out: EC50 (HIV-1 RT activity)
[4] = tested on: MDM; test: Cellular drug uptake and retention in MDM; type: cell-based, human
[5] = Pharmacokinetics and biodistribution after a single IM injection; type: in vivo, Sprague Dawley rats; conditions: rat
[6] = tested on: MDM; test: MTT cell viability assay in MDM; type: cell-based, human; conditions: for effect on mitochondrial reductase activity (MTT): 10–400 μM
[7] = tested on: CEM-ss CD4+ T-cells
[8] = tested on: HIV-1ADA; test: Long-term antiretroviral efficacy in MDM; type: cell-based
Procedure, shortened: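 Human monocytes from leukapheresis, purified by elutriation and differentiated 7 days in DMEM with 10% heat-inactivated human serum and 1000 U/mL MCSF. MDM were exposed to 100 μM test compound for 8 h, washed, and kept drug-free with half-media changes every other day. On days 1–30 they were challenged with HIV-1ADA at MOI 0.1 for 16 h. RT activity in fluids on day 10; PFA-fixed cells stained for p24.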

[9] = Plasma stability, human plasma; type: in vitro ADME; conditions: 37 °C; for chemical stability in plasma: up to 24 h, 1 μM
Procedure, shortened: (§1)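 Plasma (100 μL) was spiked with 1 μM test compound at 37 °C. It was stopped at 0, 2, 6 and 24 h with 1 mL methanol and 3 min vortexing. Heat-inactivated plasma under identical conditions separated chemical from enzymatic loss. After centrifugation at 15,000 g for 10 min, supernatant was diluted in 80% methanol with internal standard. Analysed by UPLC-MS/MS.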

[10] = Prodrug chemical stability at acid, alkaline and neutral pH; type: physicochemical; conditions: room temperature; for prodrug degraded: after 24 h
[11] = Plasma stability, animal plasma; type: in vitro ADME, rat, mouse; conditions: rodent, dog, rabbit and monkey plasma, after 24 h at 37 °C
Procedure, shortened: as §1

Structure (SMILES): Nc1nc(=O)n([C@@H]2CS[C@H](CO)O2)cc1F [FTC, emtricitabine]
EC50 [1]: 25.7 nM
solubility at 24 h ([2]; 1-octanol): 0.97 ± 0.027 mg/mL (≈ 3.92 mM)
solubility at 24 h ([2]; water): 143 ± 11.2 mg/mL (≈ 578 mM)
EC50 ([3]; Human immunodeficiency virus 1, 240 h): 0.5 nM
intracellular drug concentration (uptake) ([4]; 100 μM, over 8 h): < 0.1 nmoles/10^6 cells
intracellular drug (retention) ([4]; at 8 h): undetectable
concentration at 7 days ([5]; male, Sprague Dawley, whole blood, intramuscular, 45 mg/kg FTC-equivalent): < 2 ng/mL
drug concentrations in blood and tissues over time (in words) ([5]; single IM 45 mg/kg): declined to undetectable levels within a day
FTC-TP levels in lymph node and spleen cells ([5]; single IM 45 mg/kg FTC equivalents, day 28 / one month): undetectable levels
drug levels in tissues (in words) ([5]; single IM 45 mg/kg, lymph nodes, spleen, liver): rapidly fell below the limit of quantitation
effect on mitochondrial reductase activity (MTT) [6]: No effects
concentration not affecting cell viability (LiveDead staining) ([7]; human): ≤ 200 µM
inhibition at 100 µM ([8]; Human immunodeficiency virus 1, 8 h, read-out: protection (viral inhibition)): 40%
viral inhibition ([8]; MDM, single 8 h treatment 100 μM, challenge at time points later than day one): no viral inhibition

chemical stability in plasma ([9]; heat inactivated human plasma): over 90%
plasma stability (in words) ([9]; normal and heat inactivated human plasma, over 24 h): remained stable
chemical stability in plasma ([9]; normal human plasma): over 90%
prodrug degraded ([10]; acidic pH (0.1 M HCl)): 10%
prodrug degraded ([10]; alkaline pH (0.1 M NaOH)): 10%
chemical stability at neutral pH ([10]; neutral pH (water)): stable over 7 days
fold improvement in octanol solubility compared to FTC ([2]; 1-octanol): 90 fold
octanol solubility ([2]; 1-octanol, saturated solution mixed 24 h): 87.56 ± 0.236 mg/mL
fold decrease in aqueous solubility compared to FTC ([2]; water): 4000 fold
aqueous solubility ([2]; water, saturated solution mixed 24 h): 0.0366 ± 0.0093 mg/mL (≈ 0.0426 mM)
EC50 ([3]; HIV-1ADA in MDM, MOI 0.1, 10 days): 0.11 nM
degradation in plasma (in words) [11]: high
Structure (SMILES): CCCCCCCCCCCCCCCCCCCCCCOC(=O)[C@H](Cc1ccccc1)NP(=O)(OC[C@@H]1O[C@H](n2cc(F)c(N)nc2=O)CS1)Oc1ccccc1 (stereo partly drawn) [M2FTC]
effect on mitochondrial reductase activity (MTT) [6]: No effects
non-cytotoxic concentration (MTT) ([6]; 24 h treatment): ≤ 100 µM
effect on cell viability (MTT) ([6]; above 100 μM): slight reduction in cell viability
concentration not affecting cell viability (LiveDead staining) [7]: ≤ 200 µM
